Test results: the EternaBench riboswitch data

Tested on: MS2 coat protein
Assay: apparent Kd, MS2 coat protein; higher = weaker binding; RNA-MaP array; FMN 200 µM where present
In short: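 Designs were transcribed by stalled E. coli RNA polymerase on Illumina sequencing-chip clusters. They were titrated with SNAP-549-labelled MS2 coat protein from 0.7 or 1.5 nM, doubling to 3 µM, without and then with constant ligand. Buffer: 100 mM Tris-HCl pH 7.5, 80 mM KCl, 4 mM MgCl2, BSA, DTT, yeast tRNA, Tween-20. Green signal was normalised to red-channel RNA signal and control-cluster median Fmax. Apparent Kd is the median of filtered per-cluster binding-curve fits.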

[1] = designed as: ON switch for flavin mononucleotide, no ligand
[2] = ligand present: flavin mononucleotide, designed as: ON switch for flavin mononucleotide
[3] = designed as: OFF switch for flavin mononucleotide, no ligand
[4] = ligand present: flavin mononucleotide, designed as: OFF switch for flavin mononucleotide

Row | Sequence | apparent Kd [1] [nM] | apparent Kd [2] [nM] | apparent Kd [3] [nM] | apparent Kd [4] [nM]
1 | GUAUCAUACCAAGGAUAUUUAGGACUUGGAUAGACAUGAGGAUCACCCAUGUGGCGUUAGUCACGGGAGAAGGUGGUAUGAUAC | 103 | 20.7 |  | 
2 | UAGAGUCGCGUCAGGAUAUACCACUUAACCCAGUAGUAGAAGGGACAUGAGGAUCACCCAUGUCGGUGUUAGCC |  |  | 23.2 | 26.2
3 | AAUUAGUAAGAAUCACAUGAGGAUCACCCAUGUUUACGGAUGCAGGAUAUGUGGGAUAUUACUUAACAGAAGGGCAAUAACUUU | 104 | 44.2 |  | 
4 | UUGUUACGAUUAGGAUAUUAUUGAUUGGACAGUAUGAUUUACAUGAGGAUCACCCAUGUUACUUUUAAGAAGGAAUCGUAUUAU |  |  | 20.9 | 17.2
5 | CGGUAAACCACAGGAUAUGGCUAGCAUAGCUAGCCAGAAGGGUGGUCGAAACCAUGUAAAUACAUGAGGAUCACCCAUGUAUCC | 501 | 52.6 |  | 
6 | CGCAAGUCAGGAUAUUCGACUGGUAAAUCAGUGGAUCAGUAGGAGAAGGGACAUGAGGAUCACCCAUGUUUGUA |  |  | 27.8 | 30
7 | AAGCAUUGGCUUCUCAUCUACAUGAGGAUCACCCAUGUCGGGAGAAGGAGGCGUUGACGAAUAGCCUAGGAUAUCCUAACGUGC |  |  | 6.84 | 6.99
8 | GGCGAACAGGCUAACAUGAGGAUCACCCAUGUGGACUCAUGGUAGGAUAUGCUGUACUUUGUACAGCAGAAGGGCCGGUGAGCC | 54.4 | 315 |  | 
9 | CCUAAGGACACAGGAUAUAGCGUGGUUGCUGGGCUCCAACGGCGAGCGGCGCUAGAAGGGUGACCACAUGAGGAUCACCCAUGU | 532 | 162 |  | 
10 | AAAACUCAGAUAGGAUAUAUAGGAUAACUUAAGACCUAACAUGAGGAUCACCCAUGUGAUUAUUCGUAGAAGGAUCAUUGAACC | 240 | 238 |  | 
11 | GGAUCCUUCACAGGAUAUGCUGGACUUUGUCCAGCAGAAGGGUGAACAUGAGGAUCACCCAUGUAUUGGAUCCAUAUAUUUAAU | 897 | 56.1 |  | 
12 | AUAGCGCCCGAGAAGGACGUACCACAUGUUGAUCACCGAUAUAAGGAACGUAGGAUAUUGGACAUGAGGAUCACCCAUGUGGAU | 122 | 47.1 |  | 
13 | CAGCACUAUCGAGAGGAUAUGCGGUGAUGGACAUGAGGAUCACCCAUGUUAGCGAUGGCAUCACGGCAGAAGGCUCUGCUGCUGC | 15.6 | 12.8 |  | 
14 | AAUUCACAUGAGGAUCACCCAUGUCAGGAUAUGGUUUCACGGGUUUCGGUGCGUGAGGCCAGAAGGGACAGCUA |  |  | 61 | 73.7
15 | UUGGACGUCGUAGGAUAUGUAGGAUAUUCCUACAUGAGGAUCACCCAUGUUGACAUGGAAGAAGGACAGUAGGACGAUGUCCAU | 251 | 8.02 |  | 
16 | GGCAGACAUGAGGAUCACCCAUGUGAGGAUAUCGUCAUAGAUGCAAAAGCAUCUAUGACGAGAAGGUACAUGCC |  |  | 23.2 | 19.2
17 | AACAAGUGAGGAUAUGAUAAUACAACAAACAAACAUCUACAUCAGAAGGCACAUGAGGAUCACCCAUGUUAAUC |  |  | 22 | 27.2
18 | AUUAUUUAGUGAGGAUAUACAGAUUAUGAGUUUGUAGAAGGCACUUUCCUCAGGACAUGAGGAUCACCCAUGUGUUAAUAAGAU |  |  | 89.7 | 316

Row | Sequence | apparent Kd [1] [nM] | apparent Kd [2] [nM] | apparent Kd [3] [nM] | apparent Kd [4] [nM]
19 | CGUGUGUGAACAGGAUAUUGGAACGUACCUCGCCACAUGAGGAUCACCCAUGUCGUUGCUCACGCCAAGAAGGGUUUACGCCUA | 248 | 226 |  | 
20 | AGAUAACAUGAGGAUCACCCAUGUGAGGAUAUUUACCCAAGAGCUUCGGCUCUCAGGUGGAGAAGGCACGUUGA |  |  | 51.3 | 76.8
21 | GUCCCUACAUGAGGAUCACCCAUGUGGGCGGUAAGGAGCCCACAGGAUAUGCGAAGUAGGACAUAGCAGAAGGGUGGUGUUCAG | 146 | 97.3 |  | 
22 | UUUGAGUUCCGAGACCGCGGGUUCACAGAAGGCAUUAUUACAUGAGGAUCACCCAUGUGGGUACAUGAGGAUAUGUGAUAUGCG | 20.5 | 6.99 |  | 
23 | GGUUUGGGAGGAUAUGGCUUGAAUGACAUGAGGAUCACCCAUGUAAGUGGAUCUUCCGGGCCAGAAGGCUCGGGCC |  |  | 63.8 | 136
24 | GGGUACAUCGGAGGAUAUCAUGUAGACACAUGAGGAUCACCCAUGUCGAUGGAGACAUCGGAGAUUGAGAAGGCCGAUGUACCG | 435 | 23.9 |  | 
25 | CAGUACUGAGGAUAUACAUGAGGAUCACCCAUGUGUUCCAGCUAGGAUACUAGCAAAAGUAGAAGGCAGUACUG |  |  | 24.6 | 443
26 | AAUAAGCUAGGAUAUACAUGAGGAUCACCCAUGUGAGGGCACGGCCGGCGCGUUUCCGGUAGAAGGAGUCAUAA |  |  | 34.5 | 25.2
27 | UAUAAACAUGAGGAUCACCCAUGUAAUAAUAUGGGAGGAUAUCAGAAUUUAUUUAUUUAAUGAGAAGGCCUAAUAU | 627 | 43.2 |  | 
28 | UAAAUGUGAGGAUAUCAGGUGUGCUAGAGAACUGGUACAUCUGAGAAGGCACAUGAGGAUCACCCAUGUUCUUC |  |  | 39 | 207
29 | UUAUACAUUCGAGGAUAUCGGUGAGAAAUCUUUCGAGAAGGCGAUUCAUGAUGUAUUAUCCUGGACAUGAGGAUCACCCAUGUA | 148 | 92.5 |  | 
30 | GAUCAACAUGAGGAUCACCCAUGUGAGGAUAUGAUACUAUGUACUUCGGUACAUAGUAUCAGAAGGCACAUAAA |  |  | 67.9 | 218
31 | GGACAUUUACAGAAGGGCAAGUUAGAUAGUGAAUAUUUAGUUCUGACUUGCAGGAUAUGUUGAACAUGAGGAUCACCCAUGUCC | 14.4 | 10.6 |  | 
32 | CAAUUUAUAACAGGAUAUAUAAUACAAUGGUUAAUAGAAGGGUUUAAUACAUGAGGAUCACCCAUGUCAUGUGUCAUAAUUACC |  |  | 23 | 17.1
33 | GUAAGUCAUGUAGGAUAUCCGAGGCGAAGCGUUGGAGAAGGACAUGAGGAUCACCCAUGUUCUAGCGUCUGAGUACAGAUGCAG |  |  | 29.4 | 104
34 | GUAGGGUCAGGAUAUACUGGCUGAGGGAUGUAUUGUAGUUGGUAGAAGGGACAUGAGGAUCACCCAUGUAAGAA |  |  | 36 | 26.1
35 | GCGAGUAAAGCAGGAUAUCUAUUGUCUCUGUAACAUGAGGAUCACCCAUGUAGAGAAGGGCUUAGUCAUACACUUCGAACUCGC |  |  | 5.57 | 5.38
36 | GGACAUGUCGUCUACAUGAGGAUCACCCAUGUCGAUAGACAUGAGGAUAUCGAUACAAAUUGUAUCGAGAAGGCAUGCAGGUCC | 18.7 | 17.7 |  | 
